In ChEMBL document CHEMBL3526048, “In vitro metabolism of rivoglitazone, a novel peroxisome proliferator-activated receptor γ agonist, in rat, monkey, and human liver microsomes and freshly isolated hepatocytes” (Drug Metab Dispos, 2011):

Key:
Cytochrome P450 3A4 = Cytochrome P450 3A4 (Homo sapiens, UniProt P08684); experiment: Activity of human CYP3A4 expressed in microsomes isolated from baculovirus infected insect cell assessed as enzyme-mediated compound formation treated with [14C]-rivoglitazone at 20 uM after 2 hrs by radio-HPLC/LC-MS/MS analysis in presence of NADPH-generating system; assay type: ADME
How it was run: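 Baculovirus-insect-cell microsomes expressing the human CYP (1 mg/ml protein) were incubated with [14C]rivoglitazone (20 μM) in 50 mM potassium phosphate (pH 7.4) or 100 mM Tris-HCl (pH 7.5) with an NADPH-generating system (2 mM NADP+, 20 mM glucose 6-phosphate, 2 units/ml G6PDH, 10 mM MgCl2) for 2 h at 37°C. Insect-cell control supersomes served as the control. Reactions were stopped with acetonitrile, and the concentrated supernatants were analysed by radio-HPLC, LC-MS and LC-MS/MS.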

[1] = molecular target: T1, UDP-glucuronosyltransferase 2B7 (Homo sapiens, UniProt P16662); experiment: Activity of human UGT2B7 expressed in microsomes isolated from baculovirus infected insect cell assessed as enzyme-mediated 3-(4-((6-methoxy-1-methyl-1H-benzo[d]imidazol-2-yl)methoxy)phenyl)-2-(methylsulfinyl)propanamide formation at 20 uM after 4 hrs by radio-HPLC/LC-MS/MS analysis in presence of NADPH-generating system/SAM; assay type: ADME
T1 sequence (P16662 whole entry): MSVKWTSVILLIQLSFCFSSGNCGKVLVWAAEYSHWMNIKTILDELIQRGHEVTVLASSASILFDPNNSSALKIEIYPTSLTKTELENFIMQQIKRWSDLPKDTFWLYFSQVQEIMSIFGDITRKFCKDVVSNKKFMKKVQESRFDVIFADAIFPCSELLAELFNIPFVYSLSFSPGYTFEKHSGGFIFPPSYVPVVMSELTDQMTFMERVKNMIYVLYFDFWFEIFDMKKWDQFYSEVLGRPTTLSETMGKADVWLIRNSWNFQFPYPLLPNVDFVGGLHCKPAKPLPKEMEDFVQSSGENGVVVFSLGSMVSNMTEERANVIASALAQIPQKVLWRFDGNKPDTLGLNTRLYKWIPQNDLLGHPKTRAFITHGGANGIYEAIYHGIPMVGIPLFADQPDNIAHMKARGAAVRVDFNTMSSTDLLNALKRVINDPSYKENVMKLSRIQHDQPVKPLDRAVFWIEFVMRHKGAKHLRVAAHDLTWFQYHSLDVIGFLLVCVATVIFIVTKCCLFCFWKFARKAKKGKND

Cytochrome P450 2C9 = Cytochrome P450 2C9 (Homo sapiens, UniProt P11712); experiment: Activity of human CYP2C9 expressed in microsomes isolated from baculovirus infected insect cell assessed as enzyme-mediated 3-(4-((6-methoxy-1-methyl-1H-benzo[d]imidazol-2-yl)methoxy)phenyl)-2-(methylthio)propanoic acid formation at 20 uM after 2 hrs by radio-HPLC/LC-MS/MS analysis in presence of NADPH-generating system/SAM and UDPGA/SAM; assay type: ADME
Cytochrome P450 2C8 [2] = molecular target: T2, Cytochrome P450 2C8 (Homo sapiens, UniProt P10632); experiment: Activity of human CYP2C8 expressed in microsomes isolated from baculovirus infected insect cell assessed as enzyme-mediated (2S,3S,4S,5R,6R)-6-((1-carboxy-2-(4-((6-methoxy-1-methyl-1H-benzo[d]imidazol-2-yl)methoxy)phenyl)ethylthio)carbonylamino)-3,4,5-trihydroxytetrahydro-2H-pyran-2-carboxylic acid formation at 20 uM after 2 hrs by radio-HPLC/LC-MS/MS analysis in presence of NADPH-generating system/SAM; assay type: ADME
T2 sequence (P10632 whole entry): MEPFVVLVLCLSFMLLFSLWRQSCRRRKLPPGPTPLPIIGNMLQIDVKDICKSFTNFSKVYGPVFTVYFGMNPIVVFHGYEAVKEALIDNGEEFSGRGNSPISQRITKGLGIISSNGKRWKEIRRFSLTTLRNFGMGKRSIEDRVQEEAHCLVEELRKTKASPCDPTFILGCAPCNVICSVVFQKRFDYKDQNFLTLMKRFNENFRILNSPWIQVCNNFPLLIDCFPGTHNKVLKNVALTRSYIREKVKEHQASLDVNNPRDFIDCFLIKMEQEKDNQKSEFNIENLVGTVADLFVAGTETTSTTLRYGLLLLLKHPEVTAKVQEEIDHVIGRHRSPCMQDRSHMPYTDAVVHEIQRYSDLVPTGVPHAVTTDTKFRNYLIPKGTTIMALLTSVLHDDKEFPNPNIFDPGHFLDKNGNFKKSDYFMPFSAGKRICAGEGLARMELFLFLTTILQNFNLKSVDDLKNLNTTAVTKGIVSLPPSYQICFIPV

Cytochrome P450 2C19 = Cytochrome P450 2C19 (Homo sapiens, UniProt P33261); experiment: Activity of human CYP2C19 expressed in microsomes isolated from baculovirus infected insect cell assessed as enzyme-mediated 2-amino-3-((1-carboxy-2-(4-((6-methoxy-1-methyl-1H-benzo[d]imidazol-2-yl)methoxy)phenyl)ethyl)disulfanyl)propanoic acid formation at 20 uM after 2 hrs by radio-HPLC/LC-MS/MS analysis; assay type: ADME
How it was run: (§1)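 Baculovirus/insect-cell microsomes expressing single human CYPs, 1 mg/ml protein, with 50 mM potassium phosphate (pH 7.4) or 100 mM Tris-HCl (pH 7.5). NADPH-generating system: 2 mM NADP⁺, 20 mM glucose 6-phosphate, 2 units/ml G6PDH, 10 mM MgCl₂. [¹⁴C]rivoglitazone at 20 μM, 2 h at 37°C with shaking. Control used insect-cell control supersomes. Stopped with acetonitrile; supernatant concentrated under nitrogen; metabolites analysed by radio-HPLC, LC-MS and LC-MS/MS.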

[3] = molecular target: T1, UDP-glucuronosyltransferase 2B7; experiment: Activity of human UGT2B7 expressed in microsomes isolated from baculovirus infected insect cell assessed as enzyme-mediated 2-mercapto-3-(4-((6-methoxy-1-methyl-1H-benzo[d]imidazol-2-yl)methoxy)phenyl)propanamide formation at 20 uM after 4 hrs by radio-HPLC/LC-MS/MS analysis in presence of NADPH-generating system and NADPH-generating system/SAM in presence of UDPGA and UDPGA/SAM; assay type: ADME
[4] = Drug metabolism in cynomolgus monkey liver microsomes assessed as formation of 5-hydroxy-5-(4-((6-methoxy-1-methyl-1H-benzo[d]imidazol-2-yl)methoxy)benzyl)thiazolidine-2,4-dione at 20 uM after 2 hrs by radio-HPLC/LC-MS/MS analysis in presence of NADPH-generating system and NADPH-generating system/SAM; assay type: ADME, Macaca fascicularis
[5] = Drug metabolism in cynomolgus monkey liver microsomes assessed as formation of 2-mercapto-3-(4-((6-methoxy-1-methyl-1H-benzo[d]imidazol-2-yl)methoxy)phenyl)propanamide at 20 uM after 2 hrs by radio-HPLC/LC-MS/MS analysis in presence of NADPH-generating system and NADPH-generating system/SAM; assay type: ADME, Macaca fascicularis
Liver microsome = experiment: Drug metabolism in human liver microsomes assessed as formation of 2-hydroxy-3-(4-((6-methoxy-1-methyl-1H-benzo[d]imidazol-2-yl)methoxy)phenyl)propanamide at 20 uM after 2 hrs by radio-HPLC/LC-MS/MS analysis in presence of NADPH-generating system and NADPH-generating system/SAM; assay type: ADME
Cytochrome P450 2C8 [6] = molecular target: T2, Cytochrome P450 2C8; experiment: Activity of human CYP2C8 expressed in microsomes isolated from baculovirus infected insect cell assessed as enzyme-mediated 5-hydroxy-5-(4-((6-methoxy-1-methyl-1H-benzo[d]imidazol-2-yl)methoxy)benzyl)thiazolidine-2,4-dione formation at 20 uM after 2 hrs by radio-HPLC/LC-MS/MS analysis in presence of NADPH-generating system and NADPH-generating system/SAM; assay type: ADME; how it was run: as §1
Cytochrome P450 3A5 = Cytochrome P450 3A5 (Homo sapiens, UniProt P20815); experiment: Activity of human CYP3A5 expressed in microsomes isolated from baculovirus infected insect cell assessed as enzyme-mediated 2-hydroxy-3-(4-((6-methoxy-1-methyl-1H-benzo[d]imidazol-2-yl)methoxy)phenyl)propanamide formation at 20 uM after 2 hrs by radio-HPLC/LC-MS/MS analysis in presence of NADPH-generating system and NADPH-generating system/SAM; assay type: ADME
How it was run: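 cDNA-expressed human CYP3A5 in baculovirus-insect-cell microsomes (1 mg/ml protein) was incubated with [¹⁴C]rivoglitazone (20 μM) in 50 mM potassium phosphate (pH 7.4) or 100 mM Tris-HCl (pH 7.5). NADPH-generating system: 2 mM NADP⁺, 20 mM glucose 6-phosphate, 2 units/ml G6PDH, 10 mM MgCl₂. Incubation ran 2 h at 37°C with shaking; insect-cell control supersomes served as control. Acetonitrile stop, supernatant concentrated, then radio-HPLC, LC-MS and LC-MS/MS.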

Chain of Cytochrome P450 3A5 (P20815 whole entry): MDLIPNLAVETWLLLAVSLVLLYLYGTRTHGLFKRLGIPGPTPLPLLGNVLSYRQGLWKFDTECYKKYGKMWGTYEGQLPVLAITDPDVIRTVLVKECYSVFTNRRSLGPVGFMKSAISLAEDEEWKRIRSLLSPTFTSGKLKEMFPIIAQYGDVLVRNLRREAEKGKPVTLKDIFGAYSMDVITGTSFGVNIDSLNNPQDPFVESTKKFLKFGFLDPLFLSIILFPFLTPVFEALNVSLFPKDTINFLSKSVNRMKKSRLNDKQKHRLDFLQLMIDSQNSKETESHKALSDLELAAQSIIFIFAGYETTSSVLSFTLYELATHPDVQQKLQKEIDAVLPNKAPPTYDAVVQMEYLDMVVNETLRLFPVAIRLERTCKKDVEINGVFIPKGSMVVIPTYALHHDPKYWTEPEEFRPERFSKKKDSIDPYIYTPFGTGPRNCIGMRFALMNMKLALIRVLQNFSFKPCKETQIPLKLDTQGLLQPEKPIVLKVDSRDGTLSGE
Chain of Cytochrome P450 3A4 (P08684 whole entry): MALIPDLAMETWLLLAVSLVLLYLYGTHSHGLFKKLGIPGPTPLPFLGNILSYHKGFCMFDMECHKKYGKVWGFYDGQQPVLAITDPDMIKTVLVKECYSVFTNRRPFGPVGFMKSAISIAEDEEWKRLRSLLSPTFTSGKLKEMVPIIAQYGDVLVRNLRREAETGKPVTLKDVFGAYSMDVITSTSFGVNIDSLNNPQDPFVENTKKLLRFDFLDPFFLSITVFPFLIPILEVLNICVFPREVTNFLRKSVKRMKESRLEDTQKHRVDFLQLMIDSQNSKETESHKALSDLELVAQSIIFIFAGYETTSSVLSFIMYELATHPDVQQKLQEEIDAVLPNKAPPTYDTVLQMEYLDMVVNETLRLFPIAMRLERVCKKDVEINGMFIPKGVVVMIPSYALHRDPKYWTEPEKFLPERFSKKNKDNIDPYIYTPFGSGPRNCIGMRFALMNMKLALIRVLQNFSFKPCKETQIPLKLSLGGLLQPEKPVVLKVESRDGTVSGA
Chain of Cytochrome P450 2C9 (P11712 whole entry): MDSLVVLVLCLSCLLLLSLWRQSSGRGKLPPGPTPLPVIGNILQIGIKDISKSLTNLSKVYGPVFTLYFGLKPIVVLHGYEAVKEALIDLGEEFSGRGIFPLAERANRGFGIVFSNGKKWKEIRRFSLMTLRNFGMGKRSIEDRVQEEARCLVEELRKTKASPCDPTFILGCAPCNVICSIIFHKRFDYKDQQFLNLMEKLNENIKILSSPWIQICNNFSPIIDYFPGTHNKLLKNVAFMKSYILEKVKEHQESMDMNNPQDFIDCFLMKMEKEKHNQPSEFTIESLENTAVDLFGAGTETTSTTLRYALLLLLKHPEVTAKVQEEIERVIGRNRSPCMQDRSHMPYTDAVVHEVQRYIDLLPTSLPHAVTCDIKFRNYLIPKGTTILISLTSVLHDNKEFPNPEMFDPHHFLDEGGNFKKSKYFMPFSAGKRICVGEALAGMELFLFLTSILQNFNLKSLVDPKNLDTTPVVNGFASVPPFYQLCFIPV
Chain of Cytochrome P450 2C19 (P33261 whole entry): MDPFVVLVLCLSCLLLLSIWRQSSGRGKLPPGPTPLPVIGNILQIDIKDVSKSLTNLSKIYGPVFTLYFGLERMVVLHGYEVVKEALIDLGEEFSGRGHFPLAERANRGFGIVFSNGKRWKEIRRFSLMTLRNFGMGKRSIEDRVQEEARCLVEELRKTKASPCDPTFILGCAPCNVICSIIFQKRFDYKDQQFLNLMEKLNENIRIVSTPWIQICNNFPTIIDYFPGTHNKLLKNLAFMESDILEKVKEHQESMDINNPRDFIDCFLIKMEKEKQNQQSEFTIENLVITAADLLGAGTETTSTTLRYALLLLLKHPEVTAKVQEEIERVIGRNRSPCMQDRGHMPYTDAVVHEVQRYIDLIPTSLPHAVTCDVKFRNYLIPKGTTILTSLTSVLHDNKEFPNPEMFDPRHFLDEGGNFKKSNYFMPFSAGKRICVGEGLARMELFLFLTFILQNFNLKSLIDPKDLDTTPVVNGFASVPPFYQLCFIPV

| Drug metabolism (Cytochrome P450 3A4) | Drug metabolism [1] | Drug metabolism (Cytochrome P450 2C9) | Drug metabolism (Cytochrome P450 2C8 [2]) | Drug metabolism (Cytochrome P450 2C19) | Drug metabolism [3] | Drug metabolism [4] | Drug metabolism [5] | Drug metabolism (Liver microsome) | Drug metabolism (Cytochrome P450 2C8 [6]) | Drug metabolism (Cytochrome P450 3A5) | Compound |
| --- | --- | --- | --- | --- | --- | --- | --- | --- | --- | --- | --- |
| metabolite_detected | – | – | – | – | – | – | – | – | – | – | COc1ccc2nc(COc3ccc(CC(S)C(=O)O)cc3)n(C)c2c1 (stereo unspecified) |
| – | metabolite_not_detected | metabolite_not_detected | metabolite_not_detected | metabolite_not_detected | metabolite_not_detected | metabolite_detected | metabolite_detected | metabolite_detected | metabolite_detected | metabolite_detected | COc1ccc2nc(COc3ccc(C[14CH]4SC(=O)NC4=O)cc3)n(C)c2c1.Cl (racemic) |
